TCR-CD3 inh = human TCR-CD3 binding inhibition; TAMRA-labeled TCR probe fluorescence, biochemical; inhibition, % at 9.4 µM; actives 0.37% (n = 360,000); AID 651800; in the data active = inhibition above about 19%;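 also: recombinant mutant TCR 2C K166C tagged with TAMRA read by polarization; 0% = receptor in buffer alone and 100% = receptor with positive control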
HTRA1 inhibitor = HTRA1 (human) protease inhibition; Q92743; recombinant HTRA1, FP-rhodamine activity-based probe, fluorescence polarization; inhibition, % at 5.96 µM; actives 0.5% (n = 340,000); AID 504803; in the data active = inhibition above about 36%;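 also: 0% = enzyme with DMSO and 100% = wells lacking enzyme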
Target sequence (Q92743 whole entry, looked up): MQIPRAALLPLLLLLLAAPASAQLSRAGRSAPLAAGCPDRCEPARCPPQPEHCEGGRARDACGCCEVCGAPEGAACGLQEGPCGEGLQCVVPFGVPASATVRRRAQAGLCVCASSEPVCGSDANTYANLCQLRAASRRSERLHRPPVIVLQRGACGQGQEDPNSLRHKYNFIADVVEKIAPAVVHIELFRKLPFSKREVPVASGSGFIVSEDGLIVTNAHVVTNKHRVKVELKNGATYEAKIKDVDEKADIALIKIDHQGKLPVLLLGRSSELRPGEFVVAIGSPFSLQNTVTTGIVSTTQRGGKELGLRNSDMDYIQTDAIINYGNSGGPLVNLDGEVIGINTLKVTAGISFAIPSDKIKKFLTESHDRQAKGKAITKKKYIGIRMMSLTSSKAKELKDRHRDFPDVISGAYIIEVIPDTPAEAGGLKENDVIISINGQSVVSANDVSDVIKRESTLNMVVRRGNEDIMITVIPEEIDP
PRMT1 FP inh = PRMT1 (human) inhibition, primary screen. actives 1.3% (n = 370,000). recombinant PRMT1, activity-based probe fluorescence polarization. inhibition, % at 2.79 µM. AID 652257;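 active = inhibition above about 21% made by adding two undisclosed values, limit read from the data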
mABHD4 FP = inhibits mouse alpha/beta hydrolase domain 4; Q8VD66; purified mABHD4, FP-Rh probe fluorescence polarization; inhibition, % at 8.92 µM; actives 0.54% (n = 370,000);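 active = inhibition exceeding the mean over every tested compound plus 3 SD, cut at about 30% in these data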;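 also: 0% = plate median of compound wells and 100% = S159A mutant with DMSO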
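System: mouse ABHD4 enzyme, wild type / Medium: HEPES pH 7.0, NaCl, Pluronic buffer / Reagent: FP-Rh activity-based fluorescent probe / Control set: S159A mutant high control, sample median low control / Detection: fluorescence polarization with parallel and perpendicular emission, 525/598 nm / Schedule: 45 min + 60 min at 25 °C / Compound dosing: 8.92 µM, single dose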
SIAE inh = inhibitors of human sialic acid acetylesterase SIAE; SIAE FP-Rh probe binding, fluorescence polarization; inhibition, % at 9.66 µM; actives 0.69% (n = 370,000);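 active = inhibition above a cutoff: mean of compounds within the control limits plus 3 SD of those, cut at about 17% in these data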;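 also: 0% = plate median of compound wells and 100% = probe without SIAE protein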
HTRA1 inh conf = confirmation of human HTRA1 inhibitors. shares compounds with HTRA1 inhibitor. AID 540248. actives 66% (n = 1,600). inhibition, % at 5.96 µM. recombinant HTRA1, FP-rhodamine activity-based probe, fluorescence polarization;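 active = mean inhibition over three repeats above a set limit taken from the earlier primary screen, cut at about 37% in these data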;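 also: 0% = HTRA1 with DMSO and 100% = wells lacking HTRA1; inhibitors block probe binding so polarization drops and inhibition rises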
Active calls of the source: *; nt = not tested or not shown. In the library only some 2.5% were active in any assay of this set; here they are far more common.

SMILES	TCR-CD3 inh	HTRA1 inhibitor	PRMT1 FP inh	mABHD4 FP	SIAE inh	HTRA1 inh conf
O=C(CSc1nc2ccccc2s1)N1CCOCC1	6.3	161.1*	1.5	2.6	2.3	-2.1
COC(=O)c1c(C)[nH]c(O)c1C=Nc1ccc(C(C)C)cc1	-10.8	14.8	3.1	-4.5	1.0	nt
O=C(C=C(O)c1ccc(Cl)cc1)C(=O)NNC(=O)C(O)(c1ccccc1)c1ccccc1	7.5	41.0*	0.5	-8.2	-12.2	36.4*
Cc1ccnc(NCc2cc(Cl)cc(Cl)c2O)c1	-6.4	3.2	5.2	-2.3	1.1	nt
CCN(CC)c1ccc(C=Nc2ccc(N(C)C)cc2)c(O)c1	1.8	38.2*	24.9*	25.9	2.9	-15.3
O=C(NCCc1ccccc1)c1ccc2nc(-c3ccco3)c(-c3ccco3)nc2c1	nt	47.2*	nt	nt	nt	10.1
O=C(CN(C(=O)CCC(=O)Nc1ccccn1)c1ccc(F)cc1)NCc1ccc(F)cc1	5.5	2.7	-2.0	-1.3	1.9	nt
Cc1ccc(NC(=S)N/N=C/c2ccc([N+](=O)[O-])s2)cc1	-8.9	59.1*	0.0	3.3	7.7	59.2*
O=C(O)C1OC(Oc2cc3oc(-c4ccccc4)cc(=O)c3c(O)c2O)C(O)C(O)C1O (stereo not given)	1.2	44.6*	27.5*	21.0	4.9	42.7*
C=CCN1C(=O)[C@@H](CC(=O)N2CCOCC2)[C@]2(C(=O)OC)CCCCC=C12	nt	nt	-2.4	-1.7	-3.4	nt
CCc1ccc(CNc2ccc(N3CCN(C(C)=O)CC3)cc2)cc1	-1.6	42.5*	5.8	27.3	8.1	4.2
Cc1ccc(-c2nnc(Sc3nc4ccccc4o3)c3ccccc23)cc1	7.0	-17.1	-0.8	-1.9	3.4	nt
O=C(COC(=O)C1CC2CCCC(C1)C2=O)NNC(=O)c1ccc([N+](=O)[O-])cc1 (stereo not given)	5.0	2.8	12.9	4.2	1.9	nt
Cc1ccccc1C(=O)N(Cc1ccccn1)CC1CCCO1 (stereo not given)	nt	nt	1.5	3.2	-1.1	nt
NC(=O)COC(=O)CCCc1nc2ccccc2s1	1.1	2.4	-0.7	3.5	2.7	nt
CCn1c2c(n(C(C)=O)c1=O)C=C(C(=O)N1CCCC1)C(C)C(c1ccccc1)=C2 (stereo not given)	0.3	nt	3.4	6.2	10.2	nt
O=C(Nc1ccn(CCCNCC2CCCO2)c(=O)n1)OCc1ccccc1 (stereo not given)	-0.9	11.7	3.4	-9.0	1.1	nt
Cn1c(NCc2ccc3occc3c2)nc2cc(-c3ccc(F)cc3)sc2c1=O	6.6	nt	0.6	-5.0	-11.8	nt
Oc1ccc(Br)cc1CNc1cccc2cccnc12	-4.7	45.0*	-2.3	20.9	12.8	7.7
O=C(Nc1ccc(N2CCCC2)cc1)c1cc(Cl)ccc1Cl	7.4	59.4*	-1.1	2.1	6.7	5.7
CCCCC(=O)Nc1ccc(N2CCCC2)cc1	0.1	44.2*	0.8	4.7	1.5	37.9*
O=C1C(Nc2ccccc2)=C/C(=N/S(=O)(=O)c2cccs2)c2ccccc21	nt	63.4*	nt	nt	nt	62.1*
O=C(NC(=S)NNC(=O)c1ccccc1O)c1cccs1	18.8	55.6*	-2.1	11.5	15.7	53.9*
O=[N+]([O-])c1cc(Br)cc(/C=N/n2cnnc2)c1O	-1.1	7.0	7.4	8.2	2.4	nt
CC(CSC(=O)c1ccccc1)C(=O)N1c2ccccc2CC1C(=O)O (stereo not given)	-2.8	nt	1.6	0.9	-2.4	nt
SMILES	TCR-CD3 inh	HTRA1 inhibitor	PRMT1 FP inh	mABHD4 FP	SIAE inh	HTRA1 inh conf
O=C(N/N=C/c1cccc(O)c1)c1ccc(NC(=O)C2CCCCC2)cc1	-6.8	-22.9	1.7	-15.1	-27.7	nt
O=C(O)CN=C(Nc1cc(Cl)cc(Cl)c1)NC(c1ccccc1)c1ccccc1	0.4	nt	3.6	-7.3	-17.9	nt
CC(=O)NC(c1cccc([N+](=O)[O-])c1)c1ccc2cccnc2c1O (stereo not given)	-7.3	36.9*	-0.5	14.1	13.0	62.9*
CCNc1cc(O)ccc1C	nt	71.4*	nt	nt	nt	40.8*
CCCC(=O)NC(c1cccs1)c1cc([N+](=O)[O-])c2cccnc2c1O (stereo not given)	-0.2	36.3*	4.7	12.2	7.9	51.0*
COc1ccc(OC)c(CC(=O)N2CCc3cc(OC)c(OC)cc3C2)c1	0.4	0.6	-5.1	3.9	0.7	nt
C[C@]12CCC[C@H](O1)c1c(cc3c(c1O)C(=O)c1c(O)cc(O)cc1C3=O)O2	-2.4	36.8*	1.2	1.5	-17.8	61.7*
Cc1cccn2c(CNCCc3ccco3)c(C(=O)N3CCOCC3)nc12	1.3	-1.6	-3.9	-11.0	2.6	nt
CCn1c2ccccc2c2c3ncc4cccn4c3ccc21	1.1	46.9*	7.4	9.2	-28.1	-17.1
Cc1c(N=C2C=CC(=O)c3ccccc32)c(=O)n(-c2ccccc2)n1C	1.8	36.9*	7.2	9.5	7.5	33.5
Cc1cccc2sc(NNC(=O)c3ccc(S(=O)(=O)N4CCCC(C)C4)cc3)nc12 (stereo not given)	-2.9	45.1*	4.4	20.7	15.6	41.4*
CC(C)=CCCC1(C)C=Cc2c(c(C)cc3c2[nH]c2cc(O)ccc23)O1 (stereo not given)	12.1	45.7*	-2.0	2.0	14.5	31.5
COc1c(OC(C)=O)ccc(/C=C/c2ccc3cccc(OC)c3n2)c1[N+](=O)[O-]	-1.3	14.0	5.2	-16.8	-9.5	nt
Cc1ccc(N=Cc2cc(Cc3ccccc3Cl)cc([N+](=O)[O-])c2O)c(O)c1	nt	70.6*	nt	nt	nt	65.4*
Cc1ccc2c(c1)c(C)cc[n+]2Cc1ccccc1	3.9	42.3*	-0.7	-0.1	5.1	5.8
CC(=O)NC(Cc1ccccc1)P(=O)(O)O (stereo not given)	nt	nt	-2.9	7.5	-1.7	nt
COC(=O)C1=C(C(=O)OC)SC(=C2C(=S)C(C)(C)N(C(=O)C(C)C)c3ccccc32)S1	-0.3	2.7	-0.8	6.3	7.3	nt
Cc1ccc2cc(C3C(C#N)=C(N)Oc4c3ccc3cccnc43)c(=O)[nH]c2c1 (stereo not given)	nt	79.0*	nt	nt	nt	57.9*
CCC1=NN(C(=O)c2ccccc2Br)C(O)(c2ccc(Br)cc2)C1 (stereo not given)	6.9	0.7	-4.8	-0.1	3.4	nt
CC[C@H](C)/C=C/C1=CC2=C(Cl)C(=O)[C@@]3(C)OC(=O)C(C(=O)[C@H](C)[C@@H](C)O)=C3C2=CO1	nt	54.3*	nt	nt	nt	68.3*
CCCn1c(C)cc(C(=O)COc2ccc(C)nc2[N+](=O)[O-])c1C	3.0	-6.1	-1.2	0.1	3.4	nt
COCCNC(=O)c1ccc(N2CC3CC(C2)c2cccc(=O)n2C3)c(NC(=O)c2cc(OC)cc(OC)c2)c1 (stereo not given)	-3.7	2.0	1.8	7.0	-1.1	nt
O=C(COc1ccccc1C(=O)N/N=C\c1ccc(O)c(O)c1)N/N=C/c1ccc(O)c(O)c1	nt	47.2*	nt	nt	nt	58.6*
c1ccc(-c2nnc(-c3ccccn3)nc2NC2CCCCC2)cc1	0.1	65.0*	-1.7	5.0	-1.3	80.1*
COc1ccc2c(c1)-c1c(ssc1=S)C(C)(C)N2	-2.4	37.5*	9.7	22.9	7.3	37.2*
CCc1cc2c(=O)c(-c3nc4ccccc4n3C)c(COCC(=O)O)oc2cc1OC(=O)C(C)(C)C	7.4	48.0*	-0.6	2.1	-1.7	14.6
